Data published in ChEMBL document CHEMBL3108680, “Diversity-oriented synthesis of α-aminophosphonates: a new class of potential anticancer agents” (Eur J Med Chem, 2013).
Calls of active or inactive are those of the source. The rule behind the calls is not given here.

Assays:
Assay type in all cases: functional, cell-based
[1] = system: COLO 320DM; test: Cytotoxicity against human COLO320DM cells at 200 uM after 48 hrs by MTT assay
[2] = system: MG-63; test: (§1) Cytotoxicity against human MG63 cells after 48 hrs by MTT assay
In short: (§2)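 Cells seeded at densities suited to their growth and incubated 24 h compound-free. They were then treated 48 h with six 2-fold serial dilutions, top […]. Viability was measured by MTT (added from a 10 mg/ml PBS solution; 4 h, 37 °C), followed by centrifugation, DMSO dissolution and A570. Run thrice in triplicate; mean ± SD, n = 3.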

[3] = as §1; conditions: MG-63, 48 h; in short: as §2
[4] = system: A549; test: Cytotoxicity against human A549 cells at 200 uM after 48 hrs by MTT assay
[5] = system: Jurkat; test: Cytotoxicity against human Jurkat cells at 200 uM after 48 hrs by MTT assay
[6] = system: NCI-H23; test: Cytotoxicity against human NCI-H23 cells after 48 hrs by MTT assay; conditions: for IC50: NCI-H23, 48 h; in short: as §2
[7] = system: Jurkat; test: Cytotoxicity against human Jurkat cells after 48 hrs by MTT assay
In short: (§3)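 Cells seeded at line-dependent densities, held 24 h compound-free, then exposed 48 h to six 2-fold dilutions (top […]). MTT (10 mg/ml PBS solution) added for 4 h at 37 °C; DMSO-solubilized formazan read at 570 nm. Three runs in triplicate.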

[8] = system: COLO 320DM; test: Cytotoxicity against human COLO320DM cells at 500 uM after 48 hrs by MTT assay
[9] = system: NCI-H23; test: Cytotoxicity against human NCI-H23 cells at 500 uM after 48 hrs by MTT assay
[10] = system: MG-63; test: Cytotoxicity against human MG63 cells at 500 uM after 48 hrs by MTT assay
[11] = system: A549; test: Cytotoxicity against human A549 cells at 500 uM after 48 hrs by MTT assay
[12] = system: A549; test: Cytotoxicity against human A549 cells after 48 hrs by MTT assay; conditions: for IC50: A549, 48 h
In short: as §3, with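 “Jurkat and Colo 320DM grown in RPMI 1640 with 10% FBS and 1% ampicillin; A549 in 90% DMEM with 10% FBS. Cells” for “Cells”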

[13] = (§4) Cytotoxicity against human COLO320DM cells after 48 hrs by MTT assay; conditions: COLO 320DM
In short: as §3, with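 “Jurkat and Colo 320DM grown in RPMI 1640 with 10% FBS and 1% ampicillin; A549 in 90% DMEM with 10% FBS. Cells” for “Cells”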

[14] = system: COLO 320DM; test: as §4
In short: as §3, with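 “Jurkat and Colo 320DM grown in RPMI 1640 with 10% FBS and 1% ampicillin; A549 in 90% DMEM with 10% FBS. Cells” for “Cells”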

[15] = system: MG-63; test: Cytotoxicity against human MG63 cells at 250 uM after 48 hrs by MTT assay
[16] = system: NCI-H23; test: Cytotoxicity against human NCI-H23 cells at 250 uM after 48 hrs by MTT assay
[17] = system: Jurkat; test: Cytotoxicity against human Jurkat cells at 500 uM after 48 hrs by MTT assay
[18] = system: Jurkat; test: Cytotoxicity against human Jurkat cells at 100 uM after 48 hrs by MTT assay

Compound	inhibition [2]	IC50 [3] [µM]	inhibition [6]	IC50 [6] [µM]	IC50 [7] [µM]	inhibition [7]	inhibition [12]	IC50 [12] [µM]	IC50 [13] [µM]	inhibition [14]	further results
CCOP(=O)(OCC)C(Nc1ccccc1)c1ccc(OC)cc1 (stereo unspecified)	Dose-dependent effect	106	Dose-dependent effect	53.8	–	–	–	–	–	–	inhibition [1]: inactive; inhibition [4]: inactive; inhibition [5]: inactive
CO[C@@]12[C@H](COC(N)=O)C3=C(C(=O)C(C)=C(N)C3=O)N1C[C@@H]1N[C@@H]12 [MITOMYCIN]	–	–	Dose-dependent effect	2	–	–	–	–	–	–	–
CCCCOP(=O)(OCCCC)C(Nc1ccccc1C)c1ccc2c(c1)OCO2 (stereo unspecified)	–	–	–	–	> 500	Dose-dependent effect	–	–	–	–	inhibition [8]: inactive; inhibition [9]: inactive; inhibition [10]: inactive; inhibition [11]: inactive
COc1cccc2c1C(=O)c1c(O)c3c(c(O)c1C2=O)C[C@@](O)(C(=O)CO)C[C@@H]3O[C@H]1C[C@H](N)[C@H](O)[C@H](C)O1 [DOXORUBICIN]	Dose-dependent effect	3.17	–	–	–	–	Dose-dependent effect	4	–	–	–
CCCCOP(=O)(OCCCC)C(Nc1cccc(Cl)c1)c1ccc2c(c1)OCO2 (stereo unspecified)	Dose-dependent effect	108	Dose-dependent effect	77.2	> 500	Dose-dependent effect	Dose-dependent effect	263	93	Dose-dependent effect	–
CCCCOP(=O)(OCCCC)C(Nc1ccc2c(c1)OCO2)c1ccc2c(c1)OCO2 (stereo unspecified)	–	–	–	–	80	Dose-dependent effect	Dose-dependent effect	192	66.5	Dose-dependent effect	inhibition [15]: inactive; inhibition [16]: inactive
CCOP(=O)(OCC)C(Nc1ccccc1)c1ccc2c(c1)OCO2 (stereo unspecified)	Dose-dependent effect	68.8	Dose-dependent effect	65.8	> 500	Dose-dependent effect	Dose-dependent effect	134	92	Dose-dependent effect	–
CCOP(=O)(OCC)C(Nc1ccccc1)c1ccc(OC)c(O)c1 (stereo unspecified)	Dose-dependent effect	37.5	Dose-dependent effect	39.7	57	Dose-dependent effect	Dose-dependent effect	62.4	47.9	Dose-dependent effect	–
CCCCOP(=O)(OCCCC)C(N[C@@H](C)c1ccccc1)c1ccc2c(c1)OCO2 (stereo partly specified)	–	–	–	–	–	–	–	–	–	–	inhibition [17]: inactive; inhibition [8]: inactive; inhibition [9]: inactive; inhibition [10]: inactive; inhibition [11]: inactive
CCOP(=O)(OCC)C(Nc1ccccc1)c1ccc([N+](=O)[O-])cc1 (stereo unspecified)	Dose-dependent effect	31.9	Dose-dependent effect	37.4	–	–	Dose-dependent effect	57.5	42.1	Dose-dependent effect	inhibition [18]: inactive
CCOP(=O)(OCC)C(Nc1ccccc1)c1ccc(F)cc1 (stereo unspecified)	–	–	–	–	–	–	–	–	160	Dose-dependent effect	inhibition [17]: inactive; inhibition [9]: inactive; inhibition [10]: inactive; inhibition [11]: inactive
CCOP(=O)(OCC)C(Nc1c(C)cccc1C)c1ccc2c(c1)OCO2 (stereo unspecified)	Dose-dependent effect	114	Dose-dependent effect	248	> 500	Dose-dependent effect	Dose-dependent effect	> 500	105	Dose-dependent effect	–
O=P(Oc1ccccc1)(Oc1ccccc1)C(Nc1cccc(F)c1)c1ccc2c(c1)OCO2 (stereo unspecified)	–	–	Dose-dependent effect	48.2	490	Dose-dependent effect	–	–	–	–	inhibition [8]: inactive; inhibition [10]: inactive; inhibition [11]: inactive
CCCCOP(=O)(OCCCC)C(Nc1cccc(F)c1)c1ccc2c(c1)OCO2 (stereo unspecified)	Dose-dependent effect	122	Dose-dependent effect	95.8	> 500	Dose-dependent effect	Dose-dependent effect	364	80.3	Dose-dependent effect	–
CC/C(=C(\c1ccccc1)c1ccc(OCCN(C)C)cc1)c1ccccc1	–	–	–	–	–	Dose-dependent effect	–	–	–	–	–
O=c1[nH]cc(F)c(=O)[nH]1 [FLUOROURACIL]	–	–	–	–	–	–	–	–	2	Dose-dependent effect	–
CCOP(=O)(OCC)C(Nc1ccccc1)c1ccc(OC)c(OC)c1 (stereo unspecified)	Dose-dependent effect	34	Dose-dependent effect	39.5	–	–	Dose-dependent effect	74.1	36.4	Dose-dependent effect	inhibition [18]: inactive
CCOP(=O)(OCC)C(Nc1ccccc1O)c1ccc2c(c1)OCO2 (stereo unspecified)	Dose-dependent effect	115	Dose-dependent effect	190	> 500	Dose-dependent effect	Dose-dependent effect	278	79.4	Dose-dependent effect	–
CCCCOP(=O)(OCCCC)C(N[C@H](C)c1ccccc1)c1ccc2c(c1)OCO2 (stereo partly specified)	Dose-dependent effect	13.6	Dose-dependent effect	28.6	4	Dose-dependent effect	Dose-dependent effect	43.4	15.8	Dose-dependent effect	–
